Results collected from several papers.
Each line is one published result; the experiments were not run side by side.
UGT2B7: UDP-glucuronosyltransferase 2B7 (UGT2B7, Homo sapiens, UniProt P16662)

`CC(=O)O[C@@H]1c2c(ccc3ccc(=O)oc23)OC(C)(C)[C@@H]1OC(=O)C1(C)OC1C` (stereo partly drawn) gave an IC50 of 42.8 µM (RD; cell growth or viability, WST-1).
With `CCOC(=O)CC1SC(=NN=Cc2cccc(Br)c2)NC1=O` (stereo not drawn) the CC50 was 446 µM (LLC-MK2; cell growth or viability, MTT; 96 h, pH 7.2).
`C=C1CCC2C(C)(CO)C(=O)CCC2(C)C1CCC1=CCOC1=O` (stereo not drawn) gave an inhibition of 94% (UGT2B7; enzyme activity, inhibitor; 100 µM).
For `COc1cc(OC)cc(N(CCNC(C)C)c2ccc3ncc(-c4cnn(C)c4)nc3c2)c1`, the Papp was 19.8 ×10⁻⁶ cm/s (LLC-PK1; Caco-2).
The inhibition of `C=C1CC[C@@H]2[C@](C)(CO)[C@H](O)CC[C@@]2(C)[C@@H]1C/C=C1/C(=O)OC[C@H]1O` is reported as 94% (UGT2B7; enzyme activity, inhibitor; 100 µM, pH 7.4).
`C[C@@H](Nc1cc(F)cc(F)c1)c1cc(C(=O)N(C)C)cc2c(=O)cc(N3CCOCC3)oc12` gave a Tmax of 1.53 h (human, plasma; oral, 30 mg, patients).
`CC1(C)CC[C@]2(C)CC[C@]3(C)[C@H]4CC=C5[C@@H](CC[C@H](O)C5(C)C)[C@]4(C)CC[C@@]3(C)[C@@H]2C1` gave an IC50 of 79.8 µM (RD; cell growth or viability, WST-1).
For `CCOC(=O)CC1SC(=NN=Cc2ccc(O)c(OC)c2)NC1=O` (stereo not drawn), the CC50 was 545 µM (LLC-MK2; cell growth or viability, MTT; 96 h, pH 7.2).
With `C/C=C(/C)C(=O)O[C@@H]1[C@H](OC(C)=O)c2c(ccc3ccc(=O)oc23)OC1(C)C` the IC50 was 44.4 µM (RD; cell growth or viability, WST-1).
`CCOC(=O)CC1SC(=NN=Cc2ccccc2Cl)NC1=O` (stereo not drawn) gave a CC50 of 229 µM (LLC-MK2; cell growth or viability, MTT; 96 h, pH 7.2).
`COc1cccc(OC)c1-c1cc(C(=O)NC2(C(=O)O)C3CC4CC(C3)CC2C4)nn1-c1ccc(C(=O)N(C)CCCN(C)CCCN(C)C(=O)CN2CCN(CC(=O)[O-])CCN(CC(=O)[O-])CCN(CC(=O)[O-])CC2)cc1C(C)C.[177Lu+3]` (stereo not drawn) has a tracer uptake of 3.1 %ID/g (HT-29; liver; intravenous, 4 h, tumour-bearing).
`CCOC(=O)CC1SC(=NN=Cc2ccc(OC)cc2)NC1=O` (stereo not drawn) has a CC50 of 399 µM (LLC-MK2; cell growth or viability, MTT; 96 h, pH 7.2).
`C[C@H](O)c1cc(C(=O)N[C@@H](C)Cn2ccc(-c3ccc(C#N)c(Cl)c3)n2)n[nH]1` has an IC50 of over 100 µM (UGT2B7; enzyme activity, inhibitor; human, liver microsomes).
`CCOC(=O)CC1SC(=NN=Cc2ccccc2OC)NC1=O` (stereo not drawn) has a CC50 of 539 µM (LLC-MK2; cell growth or viability, MTT; 96 h, pH 7.2).
For `CC(C)n1cc(C#N)c2cc(-n3cc(C(=O)O)cn3)ccc21`, the Tmax was 2.7 h (human, plasma; oral, 200 mg, single dose, fasted, healthy volunteers).
